Source: PubChem (several laboratories)
Exocytosis inh: blocks lytic granule exocytosis; TALL-104 LAMP-1 surface exposure, flow cytometry; cells stimulated with thapsigargin and PMA; inhibition, % at 10 µM; 360,000 compounds, 0.66% hits; AID 651702;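 active means inhibition above about 55%, limit read from the data; inconclusive means no clear call, values can overlap the other calls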
iPSC survival up: hiPSC single-cell survival enhancement | ATPlite luminescence; 100% = ROCK inhibitor wells, 0% = DMSO | survival enhancement, % at 20 µM | 360,000 compounds, 0.044% hits | AID 602274; in the data active means survival enhancement above about 18%;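 further: cells exposed to compounds for 16 hours before the ATP read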
UBC13 inh: blocks human UBC13 polyubiquitin chain formation | P61088 | TR-FRET | inhibition, % at 20 µM | 330,000 compounds, 0.47% hits | AID 485273; in the data active means inhibition above about 45%, passing the limit was not always enough; inconclusive means no clear call, values can overlap the other calls
Target sequence (P61088 whole entry, looked up): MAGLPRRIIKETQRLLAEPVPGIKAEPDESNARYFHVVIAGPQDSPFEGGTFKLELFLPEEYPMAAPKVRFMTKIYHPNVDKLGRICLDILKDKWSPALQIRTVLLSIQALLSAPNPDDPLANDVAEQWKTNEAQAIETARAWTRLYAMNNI
MPTP block: blocks calcium-induced mitochondrial swelling; isolated mouse mitochondria, Ca2+ swelling absorbance, 30 min; inhibition, % at 10 µM; 360,000 compounds, 1.4% hits; AID 602449;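 active means inhibition of 50% or more, scaled per plate between neutral and stimulator controls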;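 further: 0% = DMSO wells given calcium and 100% = 1 mM EGTA wells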
Apaf1 inhib: blocks human Apaf-1 apoptosome activity; inhibition, % at 20 µM; O14727; AID 489030; 330,000 compounds, 0.71% hits; reconstituted apoptosome caspase-3 activity, DEVD-Rh110 fluorescence; active means inhibition of at least 40% at 20 µM;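 further: plate controls were DMSO wells for no effect and DEVD-CHO caspase inhibitor wells for full effect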
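Assay system: Apoptosome proteins | Medium: pH 7.5 Hepes buffer with CHAPS, BSA, DTT | Also added: Cytochrome c and DEVD-Rh110 substrate | Times: 30 min plus 50 min, RT | Detection: Rhodamine 110 fluorescence at Ex 480/Em 540 nm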
MIN6 prolif: MIN6 beta-cell proliferation induction. MIN6 cells proliferation, ATPlite luminescence, 48 h; cells starved in 0.2% serum; 100% = growth in 10% serum. proliferation, % at 10 µM. 330,000 compounds, 0.29% hits. AID 2380;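 active means compounds whose signal lies at least 3.5 SD above the mean of all wells on their plate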;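 further: 0% = DMSO-treated cells in low-serum medium and 100% = 10% serum control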
Casp3 counter: counter-screen for UBC13 inhibitors: human caspase-3 inhibition. AID 488856. 1,400 compounds, 4% hits. shares compounds with UBC13 inh. inhibition, % at 20 µM. Recombinant caspase-3, Caspase-Glo 3/7 luminescence, 60 min;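 active means mean inhibition across replicates above about 26%, limit read from the data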;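 further: plate controls were DMSO with caspase-3 for no effect and DMSO wells lacking enzyme for full effect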
Target sequence (P42574 whole entry, looked up): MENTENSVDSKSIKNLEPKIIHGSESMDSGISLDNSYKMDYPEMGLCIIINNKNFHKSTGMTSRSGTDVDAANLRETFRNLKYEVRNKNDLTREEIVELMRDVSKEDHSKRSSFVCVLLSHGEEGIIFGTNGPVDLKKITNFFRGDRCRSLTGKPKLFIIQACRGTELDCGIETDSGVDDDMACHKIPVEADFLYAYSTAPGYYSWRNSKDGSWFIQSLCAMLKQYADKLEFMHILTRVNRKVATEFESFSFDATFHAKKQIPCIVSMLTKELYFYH
UBC13 confirm: confirmation of human UBC13 polyubiquitin inhibitors. shares compounds with UBC13 inh. UBC13 polyubiquitination, TR-FRET, biochemical. inhibition, % at 10 µM. 1,400 compounds, 68% hits. AID 488859; in the data active means inhibition above about 45%; inconclusive means no clear call, values can overlap the other calls
Apaf-1 inh conf2: Apaf-1 inhibition, single-dose confirmed; reconstituted apoptosome, caspase-3 DEVD-Rh110 fluorescence; shares compounds with Apaf1 inhib; 1,800 compounds, 25% hits; inhibition, % at 20 µM;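 active means mean inhibition of at least 40% at 20 µM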;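 further: plate controls were DMSO wells for no effect and DEVD-CHO caspase inhibitor control wells for full effect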
Rh110 quench: interferes with Rh110 fluorescence, flagging false Apaf-1 inhibitors; AID 504615; shares compounds with Apaf1 inhib; 1,800 tested, under 10 active; Rh110 fluorescence interference, quenched caspase reaction; activation (fluorescence interference), % at 20 µM;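 active means signal rise of 40% or more at 20 µM, treated as a fluorescence artifact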
Fluor interf inh: shows fluorescence interference in the Apaf-1 inhibitor assay format | shares compounds with Apaf1 inhib | 460 tested, under 10 active | fluorescence interference counterscreen, Apaf-1 assay format | IC50, µM | AID 588538; call rule not given here
* hit, by the source's call. Rows were chosen to be rich in hits. Some 3% of all compounds tested hit in one or more screens of this group.

How did C#CCOCCOCCOCCNc1nc(N2CCN(C(=O)Cn3cc(CCCN=C(N)N)nn3)CC2)nc(N2CCN(C(=O)[C@H](CCCCN)n3cc(CCCC)nn3)CC2)n1 do in these assays?
Exocytosis inh: -0.4; iPSC survival up: 4.4; UBC13 inh: 33.3; MPTP block: 0.1; Apaf1 inhib: 31.9; MIN6 prolif: 2.7

How did CN(Cc1ccc(Cl)c(Cl)c1)C(=O)c1cccc(S(=O)(=O)N2CCN(Cc3ccccc3)CC2)c1 do in these assays?
Exocytosis inh: -5.8; iPSC survival up: 0.2; UBC13 inh: 85.9*; MPTP block: 0.5; Apaf1 inhib: 71.8*; MIN6 prolif: -7.3; Casp3 counter: 2.5; UBC13 confirm: 104.4*; Apaf-1 inh conf2: 48.9*; Rh110 quench: 6.5; Fluor interf inh: >100

What do the screens show for `COc1cccc(-c2sc3ccccc3c2-c2ccc(OCCN3CCCCC3)cc2)c1`?
Exocytosis inh: -2.5; iPSC survival up: -3.0; UBC13 inh: 68.9*; MPTP block: 0.7; Apaf1 inhib: 64.4*; MIN6 prolif: -6.1; Casp3 counter: -1.7; UBC13 confirm: 61.5*; Apaf-1 inh conf2: 7.6; Rh110 quench: 13.7

Results for COc1ccc(-c2sc3ccccc3c2-c2ccc(OCCN3CCCCC3)cc2)cc1 ?
Exocytosis inh: 34.3; iPSC survival up: -1.1; UBC13 inh: 72.1*; MPTP block: -0.6; Apaf1 inhib: 54.9*; MIN6 prolif: -5.1; Casp3 counter: -3.2; UBC13 confirm: inconclusive; Apaf-1 inh conf2: 15.7; Rh110 quench: 4.9

Results for COc1cccc(-c2sc3ccccc3c2-c2ccc(OCCN3CCCC3)cc2)c1 ?
Exocytosis inh: 1.2; iPSC survival up: -3.0; UBC13 inh: 83.8*; MPTP block: -1.4; Apaf1 inhib: 71.0*; MIN6 prolif: -6.0; Casp3 counter: -3.9; UBC13 confirm: 68.5*; Apaf-1 inh conf2: 24.5; Rh110 quench: 14.3

Results for O=C1c2ccccc2OC2(C=Cc3ccccc3O2)N1Cc1ccccc1 (configuration not stated) ?
Exocytosis inh: 6.4; iPSC survival up: 0.0; UBC13 inh: 6.0; MPTP block: -5.2; Apaf1 inhib: 14.8; MIN6 prolif: -7.5

Results for COc1ccc2c(c1)C(c1ccccc1)NC(=O)C2 (configuration not stated) ?
Exocytosis inh: 0.6; iPSC survival up: -2.2; UBC13 inh: -2.6; MPTP block: 1.0; Apaf1 inhib: 13.2; MIN6 prolif: 2.8

What do the screens show for `COc1cccc(-c2sc3ccccc3c2-c2ccc(OCCN(C)C)cc2)c1`?
Exocytosis inh: 8.0; iPSC survival up: -4.6; UBC13 inh: 80.2*; MPTP block: 0.0; Apaf1 inhib: 75.5*; MIN6 prolif: -6.1; Casp3 counter: -2.5; UBC13 confirm: 78.6*; Apaf-1 inh conf2: 20.2; Rh110 quench: 6.8

What do the screens show for `COc1cc(/C=C(\C#N)C(=O)Nc2cccc(C(=O)O)c2)ccc1OCc1ccc(F)cc1`?
Exocytosis inh: -4.4; iPSC survival up: -0.5; UBC13 inh: -12.1; MPTP block: -0.5; Apaf1 inhib: 7.9; MIN6 prolif: 0.0

How did COc1ccc(NC(=O)Nc2ccc(OC)cc2)cc1 do in these assays?
Exocytosis inh: 1.9; iPSC survival up: -1.1; UBC13 inh: -5.8; MPTP block: 1.0; Apaf1 inhib: 3.7; MIN6 prolif: -3.3
